In ChEMBL document CHEMBL4368943 (J Med Chem, 2019):

Experiments:
[1] = target: T1, von Hippel-Lindau disease tumor suppressor/Estrogen receptor/Cullin-2 (Homo sapiens, UniProt P03372+P40337+Q13617); assay: Protac activity against VHL/cullin2/ERalpha in human MCF7 cells assessed as ERalpha degradation by measuring ER protein/GADPH ratio at 1 nM after 4 hrs by Western blot analysis relative to control; type: cell-based
Outline: (§1)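 MCF-7 cells (DMEM, 10% FBS, passages 3−8) exposed 4 h. Lysed in RIPA with protease inhibitors; equal protein on 10% SDS-PAGE, PVDF, anti-ERα blot. Membranes stripped and reprobed for GAPDH. ERα/GAPDH ratio normalized to DMSO = 100; DC50 from densitometry of the dose series.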

[2] = target: T1, von Hippel-Lindau disease tumor suppressor/Estrogen receptor/Cullin-2; assay: Protac activity against VHL/cullin2/ERalpha in human MCF7 cells assessed as ERalpha degradation by measuring ER protein/GADPH ratio at 10 nM after 4 hrs by Western blot analysis relative to control; type: cell-based; outline: as §1
[3] = target: T1, von Hippel-Lindau disease tumor suppressor/Estrogen receptor/Cullin-2; assay: Protac activity against VHL/cullin2/ERalpha in human MCF7 cells assessed as ERalpha degradation by measuring ER protein/GADPH ratio at 100 nM after 4 hrs by Western blot analysis relative to control; type: cell-based; outline: as §1
[4] = Binding affinity to His-TEV-tagged VHL (54 to 213 residues) (unknown origin)/Elongin B (1 to 118 residues)/Elongin C (1 to 96 residues) expressed in Escherichia coli BL21(DE3) by FP assay; parameters: species or system Homo sapiens
Outline: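 Competitive FP. Tracer is a fluorescent VHL ligand (Kd 2.3 nM). VHL–ElonginB/C complex and tracer each at 5 nM final, preincubated. Compound in DMSO (5 µL into 95 µL) for 60 min at room temperature with shaking. Ex 485/em 530 nm. IC50 by nonlinear regression; Ki from probe KD and protein/probe concentrations. Duplicate, three independent experiments.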

T1 sequence (P03372 whole entry, looked up): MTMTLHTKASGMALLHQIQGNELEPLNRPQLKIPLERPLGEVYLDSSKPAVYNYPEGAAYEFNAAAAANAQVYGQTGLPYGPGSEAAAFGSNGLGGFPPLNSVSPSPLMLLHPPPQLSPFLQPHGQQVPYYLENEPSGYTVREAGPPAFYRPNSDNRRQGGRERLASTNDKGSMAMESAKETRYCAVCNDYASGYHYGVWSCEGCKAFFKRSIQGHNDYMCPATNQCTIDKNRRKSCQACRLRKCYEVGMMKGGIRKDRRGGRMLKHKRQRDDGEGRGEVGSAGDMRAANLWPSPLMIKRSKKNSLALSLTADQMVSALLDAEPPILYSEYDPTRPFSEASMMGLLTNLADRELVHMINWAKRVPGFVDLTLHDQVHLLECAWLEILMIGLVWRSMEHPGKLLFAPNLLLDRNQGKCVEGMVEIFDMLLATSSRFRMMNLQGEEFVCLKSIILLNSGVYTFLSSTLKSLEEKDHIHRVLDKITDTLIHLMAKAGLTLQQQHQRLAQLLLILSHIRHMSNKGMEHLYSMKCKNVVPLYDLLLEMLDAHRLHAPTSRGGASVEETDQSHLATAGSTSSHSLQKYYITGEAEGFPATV
T1 sequence (P40337 whole entry, looked up): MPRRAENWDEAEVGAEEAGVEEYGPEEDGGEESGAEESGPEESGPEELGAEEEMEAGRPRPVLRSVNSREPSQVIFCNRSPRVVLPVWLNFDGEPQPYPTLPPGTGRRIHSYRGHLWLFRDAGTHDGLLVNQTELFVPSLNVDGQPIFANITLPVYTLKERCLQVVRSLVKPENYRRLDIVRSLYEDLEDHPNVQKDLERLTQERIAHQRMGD
T1 sequence (Q13617 whole entry, looked up): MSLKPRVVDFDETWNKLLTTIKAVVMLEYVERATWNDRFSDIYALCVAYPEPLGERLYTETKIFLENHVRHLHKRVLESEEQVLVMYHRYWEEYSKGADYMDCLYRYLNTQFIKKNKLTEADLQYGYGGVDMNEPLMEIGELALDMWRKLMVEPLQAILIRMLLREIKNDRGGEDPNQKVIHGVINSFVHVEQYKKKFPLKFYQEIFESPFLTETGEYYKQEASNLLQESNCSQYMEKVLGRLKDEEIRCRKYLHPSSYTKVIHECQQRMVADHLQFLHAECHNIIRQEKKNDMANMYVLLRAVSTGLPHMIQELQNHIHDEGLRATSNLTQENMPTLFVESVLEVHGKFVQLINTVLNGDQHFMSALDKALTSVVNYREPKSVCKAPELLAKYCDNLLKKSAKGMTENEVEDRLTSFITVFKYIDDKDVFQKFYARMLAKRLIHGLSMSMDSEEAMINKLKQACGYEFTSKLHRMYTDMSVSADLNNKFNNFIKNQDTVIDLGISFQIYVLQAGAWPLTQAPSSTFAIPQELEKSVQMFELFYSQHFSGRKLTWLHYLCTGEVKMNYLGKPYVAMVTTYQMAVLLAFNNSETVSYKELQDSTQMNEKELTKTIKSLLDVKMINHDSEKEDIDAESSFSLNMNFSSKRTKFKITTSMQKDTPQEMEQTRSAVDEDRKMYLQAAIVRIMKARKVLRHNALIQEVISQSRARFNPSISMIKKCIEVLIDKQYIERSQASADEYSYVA

Row | SMILES | Ratio [1] | Ratio [2] | Ratio [3] | IC50 [4]
1 | Cc1ncsc1-c1ccc([C@H](C)NC(=O)[C@@H]2C[C@@H](O)CN2C(=O)[C@@H](NC(=O)CCCCCCCN(CCOc2ccc(C(=O)c3c(-c4ccc(O)cc4)sc4cc(O)ccc34)cc2)C(C)(C)C)C(C)(C)C)cc1 | 21 | 0.2 | 0 | 
2 | CCN(CCCCCCCC(=O)N[C@H](C(=O)N1C[C@H](O)C[C@H]1C(=O)N[C@@H](C)c1ccc(C#N)cc1)C(C)(C)C)CCOc1ccc(C(=O)c2c(-c3ccc(O)cc3)sc3cc(O)ccc23)cc1 | 110 | 86 | 80 | 
3 | Cc1ncsc1-c1ccc([C@H](C)NC(=O)[C@@H]2C[C@@H](O)CN2C(=O)[C@@H](NC(=O)CCCCCCCN(C)CCOc2ccc(C(=O)c3c(-c4ccc(O)cc4)sc4cc(O)ccc34)cc2)C(C)(C)C)cc1 | 27 | 153 | 46 | 
4 | Cc1ncsc1-c1ccc([C@H](C)NC(=O)[C@@H]2C[C@@H](O)CN2C(=O)[C@@H](NC(=O)CCCCCCCN(CCOc2ccc(C(=O)c3c(-c4ccc(O)cc4)sc4cc(O)ccc34)cc2)CC2CCC2)C(C)(C)C)cc1 | 76 | 1.3 | 0.2 | 
5 | CCN(CCCCCCCC(=O)N[C@H](C(=O)N1C[C@H](O)C[C@H]1C(=O)NCc1ccc(-c2scnc2C)cc1)C(C)(C)C)CCOc1ccc(C(=O)c2c(-c3ccc(O)cc3)sc3cc(O)ccc23)cc1 | 79 | 71 | 62 | 
6 | CCN(CCOCCOCC(=O)N[C@H](C(=O)N1C[C@H](O)C[C@H]1C(=O)N[C@@H](C)c1ccc(-c2scnc2C)cc1)C(C)(C)C)CCOc1ccc(C(=O)c2c(-c3ccc(O)cc3)sc3cc(O)ccc23)cc1 | 94 | 0.4 | 0.4 | 
7 | Cc1ncsc1-c1ccc([C@H](C)NC(=O)[C@@H]2C[C@@H](O)CN2C(=O)[C@@H](NC(=O)CCCCCCCN(CCOc2ccc(C(=O)c3c(-c4ccc(O)cc4)sc4cc(O)ccc34)cc2)C2CCC2)C(C)(C)C)cc1 | 15 | 4 | 0.1 | 
8 | CCN(CCCCC(=O)N[C@H](C(=O)N1C[C@H](O)C[C@H]1C(=O)N[C@@H](C)c1ccc(-c2scnc2C)cc1)C(C)(C)C)CCOc1ccc(C(=O)c2c(-c3ccc(O)cc3)sc3cc(O)ccc23)cc1 | 90 | 129 | 92 | 
9 | CCN(CCOCCOCCC(=O)N[C@H](C(=O)N1C[C@H](O)C[C@H]1C(=O)N[C@@H](C)c1ccc(-c2scnc2C)cc1)C(C)(C)C)CCOc1ccc(C(=O)c2c(-c3ccc(O)cc3)sc3cc(O)ccc23)cc1 | 183 | 2.4 | 1.7 | 
10 | CCN(CCCC#Cc1cnn(CCC(=O)N[C@H](C(=O)N2C[C@H](O)C[C@H]2C(=O)N[C@@H](C)c2ccc(-c3scnc3C)cc2)C(C)(C)C)c1)CCOc1ccc(C(=O)c2c(-c3ccc(O)cc3)sc3cc(O)ccc23)cc1 | 70 | 0.5 | 0.4 | 
11 | CCN(CCC#Cc1cnn(CC(=O)N[C@H](C(=O)N2C[C@H](O)C[C@H]2C(=O)N[C@@H](C)c2ccc(-c3scnc3C)cc2)C(C)(C)C)c1)CCOc1ccc(C(=O)c2c(-c3ccc(O)cc3)sc3cc(O)ccc23)cc1 | 139 | 45 | 24 | 
12 | CCN(CCCCCCCC(=O)N[C@H](C(=O)N1C[C@H](O)C[C@H]1C(=O)N[C@@H](C)c1ccc(C2CC2)cc1)C(C)(C)C)CCOc1ccc(C(=O)c2c(-c3ccc(O)cc3)sc3cc(O)ccc23)cc1 | 130 | 75 | 70 | 
13 | CCC(=C(c1ccccc1)c1ccc(OCCN(CC)CCCCCCCC(=O)N[C@H](C(=O)N2C[C@H](O)C[C@H]2C(=O)N[C@@H](C)c2ccc(-c3scnc3C)cc2)C(C)(C)C)cc1)c1ccccc1 | 103 | 97 | 2.4 | 
14 | C#Cc1ccc([C@H](C)NC(=O)[C@@H]2C[C@@H](O)CN2C(=O)[C@@H](NC(C)=O)C(C)(C)C)cc1 |  |  |  | 0.879 µM
15 | CCC(=C(c1ccc(O)cc1)c1ccc(OCCN(CC)CCCCCCCC(=O)N[C@H](C(=O)N2C[C@H](O)C[C@H]2C(=O)N[C@@H](C)c2ccc(-c3scnc3C)cc2)C(C)(C)C)cc1)c1ccccc1 | 55 | 24 | 0.6 | 
16 | CCN(CCCCCCCC(=O)N[C@H](C(=O)N1C[C@H](O)C[C@H]1C(=O)N[C@@H](C)c1ccc(Cl)cc1)C(C)(C)C)CCOc1ccc(C(=O)c2c(-c3ccc(O)cc3)sc3cc(O)ccc23)cc1 | 99 | 87 | 79 | 
17 | Cc1ncsc1-c1ccc([C@H](C)NC(=O)[C@@H]2C[C@@H](O)CN2C(=O)[C@@H](NC(=O)CCCCCCCN(CCOc2ccc(C(=O)c3c(-c4ccc(O)cc4)sc4cc(O)ccc34)cc2)C2CCCCC2)C(C)(C)C)cc1 | 68 | 0.6 | 0.1 | 

Row | SMILES | Ratio [1] | Ratio [2] | Ratio [3] | IC50 [4]
18 | CCN(CCCC(=O)N[C@H](C(=O)N1C[C@H](O)C[C@H]1C(=O)N[C@@H](C)c1ccc(-c2scnc2C)cc1)C(C)(C)C)CCOc1ccc(C(=O)c2c(-c3ccc(O)cc3)sc3cc(O)ccc23)cc1 | 63 | 139 | 135 | 
19 | CCN(CCCCCCCC(=O)N[C@H](C(=O)N1C[C@H](O)C[C@H]1C(=O)N[C@@H](C)c1ccc(-c2scnc2C)cc1)C(C)(C)C)CCOc1ccc([C@@H]2c3ccc(O)cc3CC[C@@H]2c2ccccc2)cc1 | 74 | 5 | 0.3 | 
20 | C#Cc1ccc([C@H](C)NC(=O)[C@@H]2C[C@@H](O)CN2C(=O)[C@@H](NC(=O)CCCCCCCN(CC)CCOc2ccc(C(=O)c3c(-c4ccc(O)cc4)sc4cc(O)ccc34)cc2)C(C)(C)C)cc1 | 90 | 24 | 8 | 
21 | CCN(CCCCCCCC(=O)N[C@H](C(=O)N1C[C@H](O)C[C@H]1C(=O)N[C@@H](C)c1ccc(C(C)C)cc1)C(C)(C)C)CCOc1ccc(C(=O)c2c(-c3ccc(O)cc3)sc3cc(O)ccc23)cc1 | 138 | 109 | 78 | 
22 | CCN(CCCCCCCCC(=O)N[C@H](C(=O)N1C[C@H](O)C[C@H]1C(=O)N[C@@H](C)c1ccc(-c2scnc2C)cc1)C(C)(C)C)CCOc1ccc(C(=O)c2c(-c3ccc(O)cc3)sc3cc(O)ccc23)cc1 | 23 | 7 | 3 | 
23 | CCN(CCCCCCC(=O)N[C@H](C(=O)N1C[C@H](O)C[C@H]1C(=O)N[C@@H](C)c1ccc(-c2scnc2C)cc1)C(C)(C)C)CCOc1ccc(C(=O)c2c(-c3ccc(O)cc3)sc3cc(O)ccc23)cc1 | 32 | 8 | 6 | 
24 | CCN(CCOc1ccc(C(=O)c2c(-c3ccc(O)cc3)sc3cc(O)ccc23)cc1)CCC1CCN(CCCC(=O)N[C@H](C(=O)N2C[C@H](O)C[C@H]2C(=O)N[C@@H](C)c2ccc(-c3scnc3C)cc2)C(C)(C)C)CC1 | 227 | 91 | 98 | 
25 | CCN(CCOc1ccc(C(=O)c2c(-c3ccc(O)cc3)sc3cc(O)ccc23)cc1)CCN1CCN(CCCC(=O)N[C@H](C(=O)N2C[C@H](O)C[C@H]2C(=O)N[C@@H](C)c2ccc(-c3scnc3C)cc2)C(C)(C)C)CC1 | 208 | 50 | 24 | 
26 | Cc1ncsc1-c1ccc([C@H](C)NC(=O)[C@@H]2C[C@@H](O)CN2C(=O)[C@@H](NC(=O)CCCCCCCN(CCOc2ccc(C(=O)c3c(-c4ccc(O)cc4)sc4cc(O)ccc34)cc2)C2CCCC2)C(C)(C)C)cc1 | 75 | 0.3 | 0.1 | 
27 | Cc1ncsc1-c1ccc([C@H](C)NC(=O)[C@@H]2C[C@@H](O)CN2C(=O)[C@@H](NC(=O)CCCCCCCN(CCOc2ccc(C(=O)c3c(-c4ccc(O)cc4)sc4cc(O)ccc34)cc2)C(C)C)C(C)(C)C)cc1 | 28 | 0.5 | 0.2 | 
28 | Cc1ncsc1-c1ccc([C@H](C)NC(=O)[C@@H]2C[C@@H](O)CN2C(=O)[C@@H](NC(=O)CCCCCCCN(CCOc2ccc(C(=O)c3c(-c4ccc(O)cc4)sc4cc(O)ccc34)cc2)C2CC2)C(C)(C)C)cc1 | 20 | 0.2 | 0.1 | 
29 | CCN(CCCCCC(=O)N[C@H](C(=O)N1C[C@H](O)C[C@H]1C(=O)N[C@@H](C)c1ccc(-c2scnc2C)cc1)C(C)(C)C)CCOc1ccc(C(=O)c2c(-c3ccc(O)cc3)sc3cc(O)ccc23)cc1 | 26 | 66 | 12 | 
30 | CCN(CCCCCCCC(=O)N[C@H](C(=O)N1C[C@H](O)C[C@H]1C(=O)N[C@@H](C)c1ccc(C(C)(C)C)cc1)C(C)(C)C)CCOc1ccc(C(=O)c2c(-c3ccc(O)cc3)sc3cc(O)ccc23)cc1 | 136 | 112 | 80 | 
31 | CCN(CCCCCCCCCC(=O)N[C@H](C(=O)N1C[C@H](O)C[C@H]1C(=O)N[C@@H](C)c1ccc(-c2scnc2C)cc1)C(C)(C)C)CCOc1ccc(C(=O)c2c(-c3ccc(O)cc3)sc3cc(O)ccc23)cc1 | 25 | 0.4 | 0.3 | 
32 | CCN(CCCCCCCC(=O)N[C@H](C(=O)N1C[C@H](O)C[C@H]1C(=O)N[C@@H](C)c1ccc(-c2scnc2C)cc1)C(C)(C)C)CCOc1ccc(Cn2c(-c3ccc(O)cc3)c(C)c3cc(O)ccc32)cc1 | 74 | 10 | 0.2 | 
33 | CCN(CCCCc1cnn(CC(=O)N[C@H](C(=O)N2C[C@H](O)C[C@H]2C(=O)N[C@@H](C)c2ccc(-c3scnc3C)cc2)C(C)(C)C)c1)CCOc1ccc(C(=O)c2c(-c3ccc(O)cc3)sc3cc(O)ccc23)cc1 | 99 | 20 | 12 | 
